# Results from ChEMBL document CHEMBL1287760, “Optimization of purine-nitrile TbcatB inhibitors for use in vivo and evaluation of efficacy in murine models” (Bioorg Med Chem, 2010).
# pEC50, pIC50: −log10 of the molar value. Active and inactive are the calls of the source. No cut-off for these calls is given here.
# How the values were obtained:
# [1] = Inhibition of Trypanosoma brucei cathepsin B expressed in Pichia pastoris
# Trypanosoma brucei [2] = assay: Antitrypanosomal activity against Trypanosoma brucei after 48 hrs; format: functional, organism-based
# [3] = Aqueous solubility of compound in deionized water; format: physicochemical
# In short: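 Aqueous solubility measured in deionized water.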
# [4] = Half life in CD1 mouse plasma by UPLC-MS analysis; format: ADME, cell-free
# In short: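 Half-life in mouse plasma measured at 37 °C.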
# [5] = Toxicity in human erythrocyte assessed as hemolysis at 10 uM after 5 hrs; format: cell-based; details: erythrocytes, read-out: Activity
# In short: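 Human erythrocytes washed three times after spinning whole blood at 1000g for 5 min. Test compound at 10 µM final, 2% hematocrit. PBS negative control; 0.4% saponin dilution series as standard. After centrifugation, supernatant absorbance read at 414 nm and % hemolysis taken from the calibration curve. Triplicate.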
# [6] = Half life in CD1 mouse liver microsomes by UPLC-MS analysis; format: ADME, Microsome; details: for half-life: CD1, mouse, liver microsomes
# In short: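 CD-1 female mouse liver microsomes in 0.1 M potassium phosphate pH 7.4 with EDTA and NADPH-regenerating solutions, 37 °C, shaken. Samples at 0, 0.5, 1 and 2 h quenched with cold acetonitrile containing caffeine internal standard. UPLC–MS (SIR) read-out. Log peak-area ratio versus time gives slope; k = −2.303 × slope, t1/2 = 0.693/k.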
# [7] = Therapeutic index, ratio of EC50 for human cells to EC50 for Trypanosoma brucei; details: human cells versus Trypanosoma brucei, read-out: Ratio EC50
# In short: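 Index = EC50 against the most sensitive mammalian line (HEK 293, Hep G2, BJ, Raji) divided by EC50 against T.b. brucei.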
# [8] = Chemical stability in phosphate buffered saline at pH 7.4 after 14 days; format: physicochemical; details: buffer, pH 7.4, 336 h
# In short: (§1)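 Stability in PBS (pH 3, 5 and 7.4) followed over 14 days for non-metabolic degradation.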
# Raji = assay: Cytotoxicity against human Raji cells after 72 hrs by alamar blue assay; format: cell-based
# [9] = Chemical stability in dimethyl sulfoxide at pH 7.4 after 14 days; format: physicochemical; details: buffer, pH 7.4, 336 h
# In short: (§2)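 DMSO stability followed over 14 days for non-metabolic degradation.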
# Mus musculus [10] = assay: Stability of the compound in po dosed mouse blood assessed as 3-(2-cyano-6-(3,4-dichlorobenzylamino)-9H-purin-9-yl)propanoic acid level after 4 hrs; format: ADME, organism-based; details: in vivo
# In short: (§3)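 Oral gavage of compound suspensions to female Balb/c mice; blood sampled retro-orbitally at 1, 2 and 4 h (one sample per mouse) and by cardiac puncture at 48 h. Parent compound and metabolites measured by UPLC–MS; metabolite identity assigned by MS/MS against a synthesized standard.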
# HepG2 = assay: Cytotoxicity against human HepG2 cells after 72 hrs by alamar blue assay; format: cell-based; details: hepg2, 72 h
# [11] = Chemical stability in dimethyl sulfoxide at pH 3 after 14 days; format: physicochemical; details: buffer, pH 3, 336 h; in short: as §2
# [12] = Permeability of the compound assessed as ratio of compound in acceptor chamber to amount of compound in donor chamber at pH 7.4 by PAMPA assay; format: ADME
# [13] = Chemical stability in phosphate buffered saline at pH 3 after 14 days; format: physicochemical; details: buffer, pH 3, 336 h; in short: as §1
# [14] = Chemical stability in dimethyl sulfoxide at pH 5 after 14 days; format: physicochemical; details: buffer, pH 5, 336 h; in short: as §2
# [15] = Permeability of the compound assessed as ratio of compound in acceptor chamber to amount of compound in donor chamber at pH 5 by PAMPA assay; format: ADME
# BJ = assay: Cytotoxicity against human BJ cells after 72 hrs by alamar blue assay; format: cell-based
# Mus musculus [16] = assay: Stability of the compound in po dosed mouse blood assessed as 3-(2-cyano-6-(3,4-dichlorobenzylamino)-9H-purin-9-yl)propanoic acid level after 1 hr; format: ADME, organism-based; details: in vivo; in short: as §3
# [17] = Permeability of the compound assessed as ratio of compound in acceptor chamber to amount of compound in donor chamber at pH 3 by PAMPA assay; format: ADME
# Mus musculus [18] = assay: Stability of the compound in po dosed mouse blood assessed as 3-(2-cyano-6-(3,4-dichlorobenzylamino)-9H-purin-9-yl)propanoic acid level; format: ADME, organism-based; details: in vivo; in short: as §3
# [19] = Chemical stability in phosphate buffered saline at pH 5 after 14 days; format: physicochemical; details: buffer, pH 5, 336 h; in short: as §1
# HEK293 = assay: Cytotoxicity against human HEK293 cells after 72 hrs by alamar blue assay; format: cell-based; details: hek293, 72 h
# Trypanosoma brucei [20] = assay: Antitrypanosomal activity against Trypanosoma brucei 221 infected in BALB/c mouse assessed as decrease of parasitemia at 200 mg/kg, po qd for 5 days measured on day 6; format: functional, organism-based; parameters: dose 200 mg/kg
# [21] = Long term solid state stability of the compound at simulated tropical condition after 30 days; format: physicochemical; details: 720 h
# Mus musculus [22] = assay: Toxicity in mouse assessed as transient darkening of the eyes at 2 to 8 mg/kg, iv measured immediately after dosing; format: organism-based; parameters: dose 2-8 mg/kg, route intravenous; details: in vivo
# In short: (§4)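 Female Balb/c mice dosed by lateral tail-vein injection of solubilized compound at 2, 4 and 8 mg/kg (0.4–1.6 mg/ml solutions, 0.1 ml per 20 g). Observed by a modified Irwin functional observational battery (gait, alertness, respiration, piloerection, vasodilation, vocalization).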
# [23] = Cmax in mouse plasma at 200 mg/kg, ip; format: ADME, organism-based; parameters: dose 200 mg/kg, route intraperitoneal
# Trypanosoma brucei [24] = assay: Antitrypanosomal activity against Trypanosoma brucei 221 infected in BALB/c mouse assessed as increase of mouse survival days at 200 mg/kg, po qd for 5 days relative to control; format: functional
# In short: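 Female Balb/C mice (10–12 weeks) infected on day 0 by IP injection of ~800 T.b. brucei 221 parasites (cultured in HMI-9 with 10% FBS and 10% Serum Plus, diluted to 8 × 10³ parasites/ml, 0.1 ml). Oral gavage of 200 mg/kg on days 0–4 in 20% ethanol/40% propylene glycol/10% PEG 400/30% PBS pH 7.4; vehicle controls. Mice were randomly assigned to groups. Parasitemia was counted by hemocytometer every third day from day 4. Survival days were recorded.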
# [25] = Cmax in mouse brain at 200 mg/kg, po
# [26] = Toxicity in po dosed mouse assessed as maximum tolerated dosage; format: organism-based; details: in vivo
# In short: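 Female balb/c mice, 10–12 weeks, housed individually. Oral gavage in a four-stage escalation: vehicle, then 50, 100 and 200 mg/kg. Some groups went on to 400 and 1000 mg/kg. Dose volume 0.1 ml per 20 g. Twelve mice per compound. A modified Irwin FOB was run for 15 min after each dose and at 1–48 h (gait, alertness, respiration, piloerection, vasodilation, vocalization). Necropsy, CBC and serum chemistry were done at 48 h.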
# Trypanosoma brucei [27] = assay: Antitrypanosomal activity against Trypanosoma brucei 221 infected in BALB/c mouse assessed as decrease of parasitemia at 200 mg/kg, po qd for 5 days measured on day 4; format: functional, organism-based; parameters: dose 200 mg/kg
# In short: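 Female Balb/C mice (10–12 weeks) infected ip on day 0 with ~800 T.b. brucei strain 221 (0.1 ml of 8 × 10³ parasites/ml in unsupplemented HMI-9; parasites grown to 10⁷/ml in supplemented HMI-9). Randomized to oral gavage of 200 mg/kg suspension or vehicle (20% ethanol/40% propylene glycol/10% PEG 400/30% PBS pH 7.4) on days 0–4. Parasitemia counted by hemocytometer in saphenous blood every third day from day 4.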
# [28] = Drug level in mouse brain at 200 mg/kg, po after 24 hrs; details: read-out: Drug uptake
# [29] = Cmax in mouse plasma at 50 to 1000 mg/kg, po after 1 to 4 hrs
# [30] = Cmax in mouse plasma at 200 mg/kg, po; format: ADME, organism-based; parameters: dose 200 mg/kg, route oral
# In short: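 Female Balb/c mice given oral gavage suspensions (20% ethanol/40% propylene glycol/10% PEG 400/30% PBS pH 7.4), 0.1 ml per 20 g, at 50–1000 mg/kg. Retro-orbital blood (0.1 ml, EDTA) taken from a different mouse at 1, 2, 4 h, some also at 8, 12, 24 h, plus a 48 h cardiac bleed. Plasma precipitated with 3 parts cold acetonitrile; concentration by UV/HPLC.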
# [31] = Ratio of plasma concentration mouse at 200 mg/kg, po to EC50 for Trypanosoma brucei; format: ADME, organism-based; parameters: dose 200 mg/kg, route oral; details: in vivo
# Mus musculus [32] = assay: Toxicity in mouse assessed as decreased movement at 2 to 8 mg/kg, iv measured immediately after dosing; format: organism-based; parameters: dose 2-8 mg/kg, route intravenous; details: in vivo; in short: as §4
# Mus musculus [33] = assay: Toxicity in mouse assessed as decreased movement at 2 to 8 mg/kg, iv measured after 30 seconds; format: organism-based; parameters: dose 2-8 mg/kg, route intravenous; details: in vivo, 0.5 min; in short: as §4
# Mus musculus [34] = assay: Toxicity in mouse assessed as transient darkening of the eyes at 2 to 8 mg/kg, iv measured after 30 seconds; format: organism-based; parameters: dose 2-8 mg/kg, route intravenous; details: in vivo, 0.5 min; in short: as §4
# [35] = tested on: Trypanosoma brucei rhodesiense; assay: Antitrypanosomal activity against Trypanosoma brucei rhodesiense STIB900 infected in NMRI mouse assessed as increase of mouse survival time at 50 to 200 mg/kg, po qd
# Mus musculus [36] = assay: Toxicity in mouse at 200 mg/kg, po qd for 10 days; format: organism-based; parameters: dose 200 mg/kg, route oral; details: in vivo, 240 h
# In short: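 Five female Balb/c mice given 200 mg/kg daily by oral gavage for 10 days and monitored to day 30. One mouse sent for CBC, serum chemistry and necropsy on day 10 and another on day 30. Functional observational battery used.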
# [37] = Ratio of plasma concentration mouse at 200 mg/kg, po to EC90 for Trypanosoma brucei; format: ADME, organism-based; parameters: dose 200 mg/kg, route oral; details: in vivo
# [38] = Ratio of drug level in brain to plasma in mouse at 200 mg/kg, po after 24 hrs
# Mus musculus [39] = assay: Stability of the compound in po dosed mouse blood; format: ADME, organism-based; details: in vivo; in short: as §3
# Mus musculus [40] = assay: Stability of the compound in po dosed mouse blood assessed as 5-(2-cyano-6-(3,4-dichlorobenzylamino)-9H-purin-9-yl)pentanoic acid level after 1 hr; format: ADME, organism-based; details: in vivo; in short: as §3
SMILES,pEC50 (Trypanosoma brucei [2]),solubility [3],half-life [4],"hemolysis at 5 h, 10 µM [5]",half-life [6],selectivity ratio [7],Stability [8],Activity (Raji),Stability [9],Activity (HepG2),Stability [11],Ratio [12],Stability [13],Stability [14],Activity (BJ),Ratio [17],Stability [19],Activity (HEK293),Stability (Mus musculus [39]),other results
N#Cc1nc(NCc2ccc(Cl)c(Cl)c2)c2ncn(CCC(=O)O)c2n1,< 4.60,,,,,,,,,,,,,,,,,,,pIC50 [1]: 5.59
CCCCn1cnc2c(NCc3ccc(Cl)c(Cl)c3)nc(C#N)nc21,6.30,0.7 µM,247 h,0.9%,0.74 h,> 20,,,,,,,,,,,,,,
N#Cc1nc(NCc2ccc(Cl)c(Cl)c2)c2ncn(CCCO)c2n1,5.85,10.4 µM,5.1 h,0.7%,0.6 h,> 20,Stable,Non-toxic,Stable,Non-toxic,Stable,1300,Stable,Stable,Non-toxic,1500,Stable,Non-toxic,,Stability (Mus musculus [10]): Unstable; Ratio [15]: 960; Stability (Mus musculus [16]): Unstable; Stability (Mus musculus [18]): > 50 µM
N#Cc1nc(NCc2ccc(Cl)c(Cl)c2)c2ncn(CCCC(F)(F)F)c2n1,6.28,0.3 µM,177 h,0.4%,,> 20,,,,,,,,,,,,,,"Activity (Trypanosoma brucei [20]): inactive; Stability [21]: Stable; Activity (Mus musculus [22]): Non-toxic; Tmax [23]: 4 h; Survival (Trypanosoma brucei [24]): 9.6 days; Tmax [25]: 4 h; MTD [26]: 1000 mg/kg; Activity (Trypanosoma brucei [27]): inactive; concentration at 24 h [28]: 20 µM; Cmax [29]: 6 µM; Tmax [30]: 24 h; Ratio [31]: 20; Activity (Mus musculus [32]): Non-toxic; Activity (Mus musculus [33]): Non-toxic; Activity (Mus musculus [34]): Non-toxic; t1/2 ([6]; mouse, microsomes): Stable; Activity [35]: inactive; Activity (Mus musculus [36]): Non-toxic; Ratio [37]: 10; Kp at 24 h [38]: 2"
N#Cc1nc(NCc2ccc(Cl)c(Cl)c2)c2ncn(CCCCCO)c2n1,6.42,16.1 µM,38.3 h,0.7%,1.08 h,> 20,Stable,Non-toxic,Stable,Non-toxic,Stable,1900,Stable,Stable,Non-toxic,960,Stable,Non-toxic,Unstable,Stability (Mus musculus [40]): Unstable; Ratio [15]: 1512
COCCCn1cnc2c(NCc3ccc(Cl)c(Cl)c3)nc(C#N)nc21,5.62,4.2 µM,40.9 h,0.7%,0.53 h,> 10,,,,,,1770,,,,1800,,,Unstable,
Cc1cccc(C)c1-c1cccc(CNc2nc(C#N)nc3c2ncn3CCCO)c1,6.57,1 µM,25.7 h,1.1%,0.43 h,> 20,Stable,Non-toxic,Stable,Non-toxic,Stable,,Stable,Stable,Non-toxic,,Stable,Non-toxic,Unstable,
